# Several values for one entry are separate records, joined by “and”; a condition that tells them apart may be missing. Identical values can stand only once.
# Test system: HEK-293T
# Assay: Multiplex assay against HEK293T
# Assay type: toxicity, cell-based
# Conditions: human
# Method in brief: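 Four dyes were applied at seeding to live cells: Hoechst33342, BioTracker Green Microtubule Cytoskeleton Dye, MitoTracker Red and Annexin V Alexa Fluor 680. Imaging after compound addition used a CQ1 microscope at 37°C and 5% CO2. CellPathfinder machine-learning gating then sorted cells into Hoechst high-intensity objects or normal cells, normal cells into healthy, pyknosed or fragmented nuclei, and pyknosed cells into mitotic or apoptotic, with tubulin, mitochondrial-mass and membrane-permeability phenotypes given as per cents of healthy-nucleus cells.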
# [1] = 12 h, 1 µM, compound concentration 1 uM
# [2] = 12 h, 10 µM, compound concentration 10 uM
# [3] = 24 h, 1 µM, compound concentration 1 uM
# [4] = 24 h, 10 µM, compound concentration 10 uM
# [5] = 48 h, 1 µM, compound concentration 1 uM
# [6] = 48 h, 10 µM, compound concentration 10 uM
structure (smiles),measurement,setting,value
CN1[C@@H](CC(=O)c2ccccc2)CCC[C@H]1C[C@H](O)c1ccccc1.Cl [LOBELINE HYDROCHLORIDE],Population Apoptotic (%),[1],5.84% and 10.26%
same,Population Fragmented Nuclei (%),[1],1.05% and 2.84%
same,Population Hoechst High Intensity Objects (%),[1],0.52% and 0%
same,Population Membrane Permeable-Phenotype (%),[1],0%
same,Population Mitochondria Different-Phenotype (%),[1],33.04% and 30%
same,Population Mitotic Cells (%),[1],94.16% and 89.74%
same,Population Normal (%),[1],99.48% and 100%
same,Population Pyknosed Nuclei (%),[1],40.31% and 82.98%
same,Total Cell Count,[1],384 and 141
same,Population Apoptotic (%),[2],13.08% and 13.61%
same,Population Fragmented Nuclei (%),[2],4.88% and 1.1%
same,Population Healthy Nuclei (%),[2],49.83% and 17.68%
same,Population Hoechst High Intensity Objects (%),[2],0% and 0.55%
same,Population Membrane Permeable-Phenotype (%),[2],0.7% and 0%
same,Population Mitochondria Different-Phenotype (%),[2],17.48% and 37.5%
same,Population Mitotic Cells (%),[2],86.92% and 86.39%
same,Population Normal (%),[2],100% and 99.45%
same,Population Pyknosed Nuclei (%),[2],45.3% and 81.22%
same,Total Cell Count,[2],287 and 182
same,Population Apoptotic (%),[3],12.24% and 13.68%
same,Population Fragmented Nuclei (%),[3],2.04% and 2.68%
same,Population Healthy Nuclei (%),[3],74.92% and 33.56%
same,Population Hoechst High Intensity Objects (%),[3],0%
same,Population Membrane Permeable-Phenotype (%),[3],1.67% and 0%
same,Population Mitochondria Different-Phenotype (%),[3],11.3% and 14%
same,Population Mitotic Cells (%),[3],87.76% and 86.32%
same,Population Normal (%),[3],100%
same,Population Pyknosed Nuclei (%),[3],23.04% and 63.76%
same,Population Tubulin-Different-Phenotype (%),[3],10.46% and 6%
same,Population Apoptotic (%),[4],16.35% and 24.8%
same,Population Fragmented Nuclei (%),[4],2.39% and 1.53%
same,Population Healthy Nuclei (%),[4],69.95% and 34.69%
same,Population Hoechst High Intensity Objects (%),[4],0%
same,Population Membrane Permeable-Phenotype (%),[4],1.52% and 1.47%
same,Population Mitochondria Different-Phenotype (%),[4],18.63% and 22.06%
same,Population Mitotic Cells (%),[4],83.65% and 75.2%
same,Population Normal (%),[4],100%
same,Population Pyknosed Nuclei (%),[4],27.66% and 63.78%
same,Population Tubulin-Different-Phenotype (%),[4],12.55% and 11.76%
same,Total Cell Count,[4],376 and 196
same,Population Apoptotic (%),[5],7.27% and 13.92%
same,Population Fragmented Nuclei (%),[5],2.75% and 1.71%
same,Population Healthy Nuclei (%),[5],84.62% and 53.14%
same,Population Hoechst High Intensity Objects (%),[5],0%
same,Population Membrane Permeable-Phenotype (%),[5],5.33% and 1.08%
same,Population Mitochondria Different-Phenotype (%),[5],11.75% and 19.35%
same,Population Mitotic Cells (%),[5],92.73% and 86.08%
same,Population Normal (%),[5],100%
same,Population Fragmented Nuclei (%),[6],2.84% and 1.89%
same,Population Healthy Nuclei (%),[6],86.48% and 58.49%
same,Population Hoechst High Intensity Objects (%),[6],0% and 0.75%
same,Population Membrane Permeable-Phenotype (%),[6],2.5% and 0%
same,Population Mitochondria Different-Phenotype (%),[6],30.22% and 37.42%
same,Population Mitotic Cells (%),[6],94.68% and 75.24%
same,Population Normal (%),[6],100% and 99.25%
CC(C)(C)c1cc(C(C)(C)C)c(NC(=O)c2c[nH]c3ccccc3c2=O)cc1O [IVACAFTOR],Population Apoptotic (%),[1],10.06% and 8.26%
same,Population Fragmented Nuclei (%),[1],0% and 2.11%
same,Population Healthy Nuclei (%),[1],51.67% and 21.13%
same,Population Hoechst High Intensity Objects (%),[1],0.3% and 0%
same,Population Membrane Permeable-Phenotype (%),[1],0.59% and 0%
same,Population Mitochondria Different-Phenotype (%),[1],31.76% and 13.33%
same,Population Mitotic Cells (%),[1],89.94% and 91.74%
same,Population Normal (%),[1],99.7% and 100%
same,Population Pyknosed Nuclei (%),[1],48.33% and 76.76%
same,Total Cell Count,[1],330 and 142
same,Population Apoptotic (%),[2],31.3% and 21.05%
same,Population Fragmented Nuclei (%),[2],2.9% and 1.94%
same,Population Hoechst High Intensity Objects (%),[2],0.72% and 0%
same,Population Membrane Permeable-Phenotype (%),[2],0%
same,Population Mitochondria Different-Phenotype (%),[2],27.01% and 57.89%
same,Population Mitotic Cells (%),[2],68.7% and 78.95%
same,Population Normal (%),[2],99.28% and 100%
same,Population Pyknosed Nuclei (%),[2],47.46% and 85.81%
same,Total Cell Count,[2],278 and 155
same,Population Apoptotic (%),[3],15.6% and 17.89%
same,Population Fragmented Nuclei (%),[3],0.58% and 1.37%
same,Population Healthy Nuclei (%),[3],78.42% and 33.56%
same,Population Hoechst High Intensity Objects (%),[3],0%
same,Population Membrane Permeable-Phenotype (%),[3],0.49% and 2.04%
same,Population Mitochondria Different-Phenotype (%),[3],13.02% and 8.16%
same,Population Mitotic Cells (%),[3],84.4% and 82.11%
same,Population Normal (%),[3],100%
same,Population Tubulin-Different-Phenotype (%),[3],7.13% and 10.2%
same,Population Apoptotic (%),[4],52.29% and 35.25%
same,Population Fragmented Nuclei (%),[4],2.77% and 2.63%
same,Population Hoechst High Intensity Objects (%),[4],0.82% and 0%
same,Population Membrane Permeable-Phenotype (%),[4],0% and 3.85%
same,Population Mitotic Cells (%),[4],47.71% and 64.75%
same,Population Normal (%),[4],99.18% and 100%
same,Population Pyknosed Nuclei (%),[4],30.19% and 80.26%
same,Population Tubulin-Different-Phenotype (%),[4],10.74% and 7.69%
same,Total Cell Count,[4],364 and 152
same,Population Apoptotic (%),[5],8.49% and 16.88%
same,Population Fragmented Nuclei (%),[5],2.06% and 0.56%
same,Population Healthy Nuclei (%),[5],89.56% and 55.93%
same,Population Hoechst High Intensity Objects (%),[5],0.24% and 0.56%
same,Population Membrane Permeable-Phenotype (%),[5],3.45% and 1.01%
same,Population Mitotic Cells (%),[5],91.51% and 83.12%
same,Population Normal (%),[5],99.76% and 99.44%
same,Population Apoptotic (%),[6],17.35% and 40.23%
same,Population Fragmented Nuclei (%),[6],2.23% and 4%
same,Population Healthy Nuclei (%),[6],84.89% and 46.29%
same,Population Hoechst High Intensity Objects (%),[6],0.13% and 1.69%
same,Population Membrane Permeable-Phenotype (%),[6],2.48% and 1.23%
same,Population Mitochondria Different-Phenotype (%),[6],34.21% and 56.79%
same,Population Mitotic Cells (%),[6],82.65% and 59.77%
same,Population Normal (%),[6],99.87% and 98.31%

# Reference: ChEMBL document CHEMBL5724801, “EUbOPEN Chemogenomics Library - Multiplex” (2024)
